Assay results reported in PubChem BioAssay.
Calls of active or inactive are those of the source. Unless noted, no rule for the calls is given here.

Key:
[1] = target: Pantothenate synthetase (Mycobacterium tuberculosis (strain ATCC 25618 / H37Rv)) (UniProt P9WIL5); experiment: Recombinant Mtb pantothenate synthetase (PanC) inhibitors, coupled enzyme, confirmatory (AID 375); details: coupled enzyme assay; at 10 µM, stronger effect = higher value;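 also: 0% = full reaction with vehicle and 100% = no enzyme background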
[2] = SK-BR-3 cell growth inhibitors, pilot screen, 24 h, human (AID 572;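 active = viability at or below 10% of carrier control in both of two separate runs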;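 also: compound exposure lasted between 18 and 24 h rather than exactly 24 h; 100% = carrier-treated control wells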); details: SK-BR-3 viability, CellTiter-Glo luminescence, at 10 µM, stronger effect = lower value
[3] = HUVEC growth inhibition – cell-based, human, primary screen (AID 575;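 active = viability at or below 30% in both replicate assays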;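 also: 100% = median of untreated cell wells with 0.1% DMSO on each plate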); details: HUVEC proliferation, CellTiter-Glo luminescence, 72 h; at 10 µM; stronger effect = lower value
How it was run: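 System – primary HUVEC, no more than 12 passages · Medium – Low-serum (2% FBS) EBM, supplemented · Times – 72 h exposure, 37 °C, 5% CO2, 30 min RT equilibration · Measured by – luminescent ATP assay · Read-out – % viability relative to median vehicle-well signal on each plate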

[4] = growth inhibitors of H69AR lung tumor, primary screen, human, duplicate replicates (AID 580;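 active = viability at or under a set limit in both replicates, limit being median viability minus 3 SD, cut at about 48% in these data, passing the limit was not always enough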;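 also: 100% = mean luminescence of untreated wells and 0% = no signal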); details: H69AR lung tumor cells viability, ATP luminescence, 72 h; at 10 µM; stronger effect = lower value
[5] = reversal of MRP1-mediated doxorubicin resistance, pilot screen, H69AR cells, doxorubicin co-treatment (AID 601;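 active = viability loss from added drug above about 55%, and viability with drug at most 40%, in both replicates, limit read from the data, passing the limit was not always enough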); details: CellTiter-Glo, 72 h, at 10 µM; for differential viability (reversal): stronger effect = higher value
[6] = 384-well plate pilot, post-Golgi transport modulator project, inhibition of yeast transport mutant growth (AID 636; in the data active = inhibition above about 31%); details: absorbance 615 nm, about 18 h, stronger effect = higher value
[7] = growth suppression of yeast trafficking mutant, preliminary HTS, modulators of trafficking downstream of Golgi apparatus project, 1536-format plate, OD 615 nm (AID 637; in the data active = inhibition above about 30%); details: yeast transport mutant growth, absorbance 615 nm, 18 h; stronger effect = higher value
[8] = H69AR cells + 2 uM doxorubicin, measured here: viability with 2 uM doxorubicin, stronger effect = lower value
[9] = H69AR cells, compound alone cytotoxicity

Sequence of Pantothenate synthetase (Mycobacterium tuberculosis (strain ATCC 25618 / H37Rv)) (P9WIL5 whole entry, looked up): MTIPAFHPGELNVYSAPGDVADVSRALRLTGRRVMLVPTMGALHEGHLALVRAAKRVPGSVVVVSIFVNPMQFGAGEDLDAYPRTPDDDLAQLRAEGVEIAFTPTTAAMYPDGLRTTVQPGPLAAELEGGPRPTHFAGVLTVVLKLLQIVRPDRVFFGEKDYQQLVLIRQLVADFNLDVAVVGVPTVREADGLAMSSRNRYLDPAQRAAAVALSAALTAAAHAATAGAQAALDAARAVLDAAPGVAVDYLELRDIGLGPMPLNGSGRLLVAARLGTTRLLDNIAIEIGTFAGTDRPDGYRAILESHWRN

| Structure (SMILES) | inhibition [1] | viability [2] | viability [3] | viability [4] | differential viability (reversal) ([5]; H69AR cells + 2 uM doxorubicin) | viability [5, 8] [%] | viability [5, 9] [%] | inhibition [6] | inhibition [7] |
| --- | --- | --- | --- | --- | --- | --- | --- | --- | --- |
| CCOc1cccc(N2C(=O)CC(=O)NC2=O)c1 | 0% (inactive) | 124% (inactive) | 107% (inactive) | 94.5% (inactive) | -2.27% (inactive) | 96.8 | 94.5 | -2.6% (inactive) | -8.55% (inactive) |
| NCC1(CC(=O)O)CCCCC1 | 3% (inactive) | 105% (inactive) | 101% (inactive) | 96.8% (inactive) | 7.93% (inactive) | 88.9 | 96.8 | -1.17% (inactive) | 2% (inactive) |
| CN1CC[C@@]23CCCC[C@@H]2[C@@H]1Cc1ccc(O)cc13 | 1% (inactive) | 88% (inactive) | 79.4% (inactive) | 95.8% (inactive) | 7.79% (inactive) | 88 | 95.8 | -3.12% (inactive) | -0.33% (inactive) |
| CCCNC(=O)c1c(N)n(Cc2ccc3c(c2)OCO3)c2nc3ccccc3nc12 | 0% (inactive) | 102% (inactive) | 21.8% (active) | 43.8% (active) | 6.99% (inactive) | 36.8 | 43.8 | -3.2% (inactive) | 0.66% (inactive) |
| CC(C)OCCCNC(=O)c1c(N)n(Cc2cccs2)c2nc3ccccc3nc12 | 0% (inactive) | 26% | 6.24% (active) | 61.1% (inactive) | -18.8% (inactive) | 79.8 | 61.1 | -2.47% (inactive) | -7.33% (inactive) |
| CCCC(=O)OCC[N+](C)(C)C | 0% (inactive) | 83% (inactive) | 93.4% (inactive) | 101% (inactive) | -4.88% (inactive) | 106 | 101 | 1.04% (inactive) | 40.7% (active) |
